# Reference: ChEMBL document CHEMBL1759851, “Facile synthesis and stereochemical investigation of Mannich base derivatives: evaluation of antioxidant property and antituberculostic potency” (2011)
# Key:
# Assay type in all cases: functional
# [1] = system: Mycobacterium tuberculosis; experiment: Antituberculosis activity against Mycobacterium tuberculosis H37Rv
# Outline: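 Zone-of-inhibition assay against M. tuberculosis H37Rv. Zone diameters were scored on an activity index: 0–5 mm, 6–10 mm (+), 11–15 mm (++), 16–20 mm (+++), and a top band (++++) for larger zones.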
# [2] = system: Radical scavenging activity; experiment: Antioxidant activity assessed as DPPH radical scavenging activity at 100 ug/mL after 30 mins
# Outline: (§1)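 Oxime ethers tested by DPPH radical scavenging (Blois method, slightly modified). Sample and DPPH solution mixed gently and left at room temperature for 30 min. Optical density read at 530 nm on a microplate reader. Scavenging reported as % inhibition at each test concentration.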
# [3] = system: Radical scavenging activity; experiment: Antioxidant activity assessed as DPPH radical scavenging activity at 10 ug/mL after 30 mins; outline: as §1
# [4] = system: Radical scavenging activity; experiment: Antioxidant activity assessed as DPPH radical scavenging activity at 400 ug/mL after 30 mins; outline: as §1
# [5] = system: Radical scavenging activity; experiment: Antioxidant activity assessed as DPPH radical scavenging activity at 200 ug/mL after 30 mins; outline: as §1
# [6] = system: Radical scavenging activity; experiment: Antioxidant activity assessed as DPPH radical scavenging activity at 800 ug/mL after 30 mins; outline: as §1
smiles,measurement,setting,value
CO/N=C1\[C@H]2CCC[C@@H]1[C@H](c1ccc(OC)cc1)N[C@@H]2c1ccc(OC)cc1,inhibition zone (IZ),[1],6 mm
same,inhibition,[2],13.9%
O=C1O[C@H]([C@@H](O)CO)C(O)=C1O,inhibition,[3],98.5%
CO/N=C1\[C@H]2CCC[C@@H]1[C@H](c1ccccc1Cl)N(C)[C@@H]2c1ccccc1Cl,inhibition zone (IZ),[1],11 mm
same,inhibition,[2],11.4%
CO/N=C1\[C@H]2CCC[C@@H]1[C@H](c1ccc(F)cc1)N(C)[C@@H]2c1ccc(F)cc1,inhibition zone (IZ),[1],<=21 mm
same,inhibition,[2],2.4%
CO/N=C1\[C@H]2CCC[C@@H]1[C@H](c1ccc(Br)cc1)N(C)[C@@H]2c1ccc(Br)cc1,inhibition zone (IZ),[1],0 mm
same,inhibition,[2],12.1%
CO/N=C1\[C@H]2CCC[C@@H]1[C@H](c1ccccc1OC)N(C)[C@@H]2c1ccccc1OC,inhibition,[4],40.2%
same,inhibition,[2],15.4%
same,inhibition,[5],24.9%
CO/N=C1\[C@H]2CCC[C@@H]1[C@H](c1ccccc1F)N[C@@H]2c1ccccc1F,inhibition zone (IZ),[1],11 mm
same,inhibition,[2],2.33%
CO/N=C1\[C@H]2CCC[C@@H]1[C@H](c1ccc(F)cc1)N[C@@H]2c1ccc(F)cc1,inhibition zone (IZ),[1],16 mm
same,inhibition,[2],3.6%
CO/N=C1\[C@H]2CCC[C@@H]1[C@H](c1cccc(Br)c1)N[C@@H]2c1cccc(Br)c1,inhibition,[2],4.35%
C=CCOc1ccc([C@H]2N[C@@H](c3ccc(OCC=C)cc3)[C@H]3CCC[C@@H]2/C3=N\OC)cc1,inhibition,[4],31.8%
same,inhibition zone (IZ),[1],<=21 mm
same,inhibition,[2],21.7%
same,inhibition,[5],25.8%
CO/N=C1\[C@H]2CCC[C@@H]1[C@H](c1ccccc1Br)N[C@@H]2c1ccccc1Br,inhibition,[2],5.28%
CO/N=C1\[C@H]2CCC[C@@H]1[C@H](c1ccccc1C)N[C@@H]2c1ccccc1C,inhibition zone (IZ),[1],0 mm
same,inhibition,[2],9.5%
CCCCOc1ccc([C@H]2N[C@@H](c3ccc(OCCCC)cc3)[C@H]3CCC[C@@H]2/C3=N\OC)cc1,inhibition zone (IZ),[1],6 mm
same,inhibition,[2],27.8%
same,inhibition,[5],43.9%
CO/N=C1\[C@H]2CCC[C@@H]1[C@H](c1ccccc1Cl)N[C@@H]2c1ccccc1Cl,inhibition zone (IZ),[1],6 mm
same,inhibition,[2],6.47%
NNC(=O)c1ccncc1 [ISONIAZID],inhibition zone (IZ),[1],<=21 mm
CO/N=C1\[C@H]2CCC[C@@H]1[C@H](c1ccc(OC)cc1)N(C)[C@@H]2c1ccc(OC)cc1,inhibition,[4],58.8%
same,inhibition zone (IZ),[1],6 mm
same,inhibition,[2],20.9%
same,inhibition,[5],41.9%
CO/N=C1\[C@H]2CCC[C@@H]1[C@H](c1ccc(C(C)C)cc1)N[C@@H]2c1ccc(C(C)C)cc1,inhibition zone (IZ),[1],6 mm
same,inhibition,[2],15.3%
CCc1ccc([C@H]2N[C@@H](c3ccc(CC)cc3)[C@H]3CCC[C@@H]2/C3=N\OC)cc1,inhibition zone (IZ),[1],0 mm
same,inhibition,[2],11.9%
CO/N=C1\[C@H]2CCC[C@@H]1[C@H](c1ccc(Cl)cc1)N[C@@H]2c1ccc(Cl)cc1,inhibition zone (IZ),[1],11 mm
same,inhibition,[2],6.58%
CCOc1ccc([C@H]2N[C@@H](c3ccc(OCC)cc3)[C@H]3CCC[C@@H]2/C3=N\OC)cc1,inhibition zone (IZ),[1],6 mm
same,inhibition,[2],23.2%
same,inhibition,[5],30.8%
CO/N=C1\[C@H]2CCC[C@@H]1[C@H](c1ccc(Br)cc1)N[C@@H]2c1ccc(Br)cc1,inhibition zone (IZ),[1],0 mm
same,inhibition,[2],5.72%
CO/N=C1\[C@H]2CCC[C@@H]1[C@H](c1ccccc1)N[C@@H]2c1ccccc1,inhibition,[4],24.4%
same,inhibition zone (IZ),[1],0 mm
same,inhibition,[2],10.5%
same,inhibition,[5],18.7%
CO/N=C1\[C@H]2CCC[C@@H]1[C@H](c1cccc(OC)c1)N(C)[C@@H]2c1cccc(OC)c1,inhibition,[4],26.8%
same,inhibition,[2],10.7%
same,inhibition,[5],13.8%
CO/N=C1\[C@H]2CCC[C@@H]1[C@H](c1ccc(OCc3ccccc3)cc1)N[C@@H]2c1ccc(OCc2ccccc2)cc1,inhibition zone (IZ),[1],<=21 mm
same,inhibition,[2],27.9%
same,inhibition,[5],47.8%
CO/N=C1\[C@H]2CCC[C@@H]1[C@H](c1ccc(C)cc1)N(C)[C@@H]2c1ccc(C)cc1,inhibition zone (IZ),[1],6 mm
same,inhibition,[2],19.8%
same,inhibition,[5],22%
CCCOc1ccc([C@H]2N[C@@H](c3ccc(OCCC)cc3)[C@H]3CCC[C@@H]2/C3=N\OC)cc1,inhibition zone (IZ),[1],6 mm
same,inhibition,[2],23.9%
same,inhibition,[5],38.5%
CO/N=C1\[C@H]2CCC[C@@H]1[C@H](c1cccc(OC)c1)N[C@@H]2c1cccc(OC)c1,inhibition,[2],13.5%
CCOc1ccccc1[C@H]1N[C@@H](c2ccccc2OCC)[C@H]2CCC[C@@H]1/C2=N\OC,inhibition zone (IZ),[1],6 mm
same,inhibition,[2],10.2%
CO/N=C1\[C@H]2CCC[C@@H]1[C@H](c1ccc(OC(C)=O)c(OC)c1)N[C@@H]2c1ccc(OC(C)=O)c(OC)c1,inhibition,[4],78.3%
same,inhibition,[2],32.4%
same,inhibition,[6],88.8%
same,inhibition,[5],52.9%
CO/N=C1\[C@H]2CCC[C@@H]1[C@H](c1cccc(Cl)c1)N[C@@H]2c1cccc(Cl)c1,inhibition zone (IZ),[1],0 mm
same,inhibition,[2],4.77%
CO/N=C1\[C@H]2CCC[C@@H]1[C@H](c1ccccc1OC)N[C@@H]2c1ccccc1OC,inhibition zone (IZ),[1],6 mm
same,inhibition,[2],16%
same,inhibition,[5],20.7%
CO/N=C1\[C@H]2CCC[C@@H]1[C@H](c1ccccc1C)N(C)[C@@H]2c1ccccc1C,inhibition zone (IZ),[1],6 mm
same,inhibition,[2],15.3%
CO/N=C1\[C@H]2CCC[C@@H]1[C@H](c1ccccc1)N(C)[C@@H]2c1ccccc1,inhibition,[2],10.7%
same,inhibition,[5],13.8%
CO/N=C1\[C@H]2CCC[C@@H]1[C@H](c1cccc(F)c1)N[C@@H]2c1cccc(F)c1,inhibition zone (IZ),[1],6 mm
same,inhibition,[2],0.97%
CO/N=C1\[C@H]2CCC[C@@H]1[C@H](c1ccc(C)cc1)N[C@@H]2c1ccc(C)cc1,inhibition zone (IZ),[1],0 mm
same,inhibition,[2],14.5%
CO/N=C1\[C@H]2CCC[C@@H]1[C@H](c1ccc(SC)cc1)N[C@@H]2c1ccc(SC)cc1,inhibition zone (IZ),[1],11 mm
same,inhibition,[2],17.6%
same,inhibition,[5],22.5%
CO/N=C1\[C@H]2CCC[C@@H]1[C@H](c1ccc(Cl)cc1)N(C)[C@@H]2c1ccc(Cl)cc1,inhibition zone (IZ),[1],11 mm
same,inhibition,[2],11.9%
